# PLCg1 inh = blocks human PLC-gamma1 enzyme activity | P19174 | purified PLC-gamma1, fluorogenic substrate, fluorescence | inhibition, % at 12.2 µM | actives 0.84% (n = 370,000) | AID 720700; in the data active means inhibition above about 9.5%
# Target sequence (P19174 whole entry, looked up): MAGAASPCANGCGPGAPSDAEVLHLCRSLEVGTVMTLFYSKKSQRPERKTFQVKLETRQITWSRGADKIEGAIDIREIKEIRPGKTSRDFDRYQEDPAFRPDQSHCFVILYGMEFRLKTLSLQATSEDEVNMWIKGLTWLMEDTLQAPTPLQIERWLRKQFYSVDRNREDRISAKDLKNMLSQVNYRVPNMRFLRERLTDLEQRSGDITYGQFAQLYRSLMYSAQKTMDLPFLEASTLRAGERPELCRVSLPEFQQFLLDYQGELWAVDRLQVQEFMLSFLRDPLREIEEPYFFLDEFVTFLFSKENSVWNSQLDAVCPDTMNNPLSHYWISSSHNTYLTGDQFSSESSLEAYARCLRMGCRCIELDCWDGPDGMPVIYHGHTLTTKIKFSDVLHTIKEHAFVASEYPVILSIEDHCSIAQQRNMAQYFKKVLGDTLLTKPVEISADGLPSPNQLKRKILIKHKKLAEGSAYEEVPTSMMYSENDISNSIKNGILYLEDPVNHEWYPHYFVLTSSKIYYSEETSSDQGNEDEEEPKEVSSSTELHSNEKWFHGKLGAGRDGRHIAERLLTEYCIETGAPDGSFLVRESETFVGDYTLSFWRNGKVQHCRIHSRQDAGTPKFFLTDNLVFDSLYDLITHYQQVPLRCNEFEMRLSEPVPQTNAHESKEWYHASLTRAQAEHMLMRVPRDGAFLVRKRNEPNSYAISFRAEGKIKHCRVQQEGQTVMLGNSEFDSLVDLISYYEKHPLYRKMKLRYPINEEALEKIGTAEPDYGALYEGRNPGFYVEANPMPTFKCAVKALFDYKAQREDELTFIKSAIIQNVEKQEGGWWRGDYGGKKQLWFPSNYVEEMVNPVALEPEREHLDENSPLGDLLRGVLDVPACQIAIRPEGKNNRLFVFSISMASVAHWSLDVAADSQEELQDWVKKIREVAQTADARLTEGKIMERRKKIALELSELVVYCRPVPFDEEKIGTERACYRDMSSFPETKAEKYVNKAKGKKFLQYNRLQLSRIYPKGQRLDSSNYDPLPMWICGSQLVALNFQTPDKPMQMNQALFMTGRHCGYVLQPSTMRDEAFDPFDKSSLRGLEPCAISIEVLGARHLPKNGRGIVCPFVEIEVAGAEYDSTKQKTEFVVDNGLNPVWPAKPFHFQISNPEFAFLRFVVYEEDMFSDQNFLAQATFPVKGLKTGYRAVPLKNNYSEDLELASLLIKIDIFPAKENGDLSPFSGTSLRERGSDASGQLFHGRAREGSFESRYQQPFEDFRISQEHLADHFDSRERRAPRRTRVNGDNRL
# VIM-2 inhibitor = blocks Pseudomonas aeruginosa VIM-2 metallo-beta-lactamase. purified VIM-2, nitrocefin hydrolysis, epi-absorbance fluorescence. inhibition, % at 5.6 µM. actives 0.89% (n = 290,000);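 active means inhibition above the mean of all tested compounds plus 3 SD, cutoff set per screening run, cut at about 7.5% in these data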;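 further: red hydrolysis product quenches plate fluorescence so inhibitors raise well fluorescence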
# PvdQ acylase = blocks Pseudomonas aeruginosa PvdQ acylase activity; purified PvdQ acylase, fluorescence plate reader; actives 0.063% (n = 340,000); inhibition, % at 10 µM; in the data active means inhibition above about 30%, passing the limit was not always enough
# PLC-beta3 inh = blocks human PLC-beta3 enzyme activity; Purified PLC-beta3, fluorogenic substrate, fluorescence; Q01970; actives 0.18% (n = 370,000); inhibition, % at 12.2 µM; AID 720704
# IMP-1 inh = inhibitors of Pseudomonas aeruginosa IMP-1 metallo-beta-lactamase. actives 0.45% (n = 290,000). purified IMP-1, nitrocefin hydrolysis, epi-absorbance fluorescence. inhibition, % at 5.6 µM;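 active means inhibition above the mean plus 3 SD of all compounds in the same screening run, cut at about 4.5% in these data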
#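 system = purified recombinant IMP-1 beta-lactamase | amount = 0.2 nM IMP-1, as dispensed | medium = HEPES buffer pH 7.1 with ZnSO4 and Brij 35 | times = 25 °C, 15 min preincubation, 25 min reaction | detection = plate fluorescence quenching by hydrolysis product, ex 480/em 530 nm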
# PLCg1 ctr = PLC-gamma1 inhibition, counter-screen for PLC-beta3 hits; shares compounds with PLCg1 inh; purified PLC-gamma1, fluorogenic substrate, fluorescence; inhibition, % at 12.3 µM; actives 3.1% (n = 3,300); AID 743258; in the data active means inhibition above about 9.5%
# PLCb3 confirm = human PLC-beta3 inhibition, confirmation | shares compounds with PLCg1 inh | purified PLC-beta3, fluorogenic substrate fluorescence | inhibition, % at 12.3 µM | actives 1% (n = 3,300) | AID 743261
# A number is an active result; n = inactive; x = not tested or not shown. The list is not random: actives were taken first. Their share in the collection is about 2%. Unless noted, no stated cut-off is given here; in the data, active means inhibition above about 11%; inactive means the rest.
SMILES,PLCg1 inh,VIM-2 inhibitor,PvdQ acylase,PLC-beta3 inh,IMP-1 inh,PLCg1 ctr,PLCb3 confirm
CC(NC(=O)CCn1nc(-c2ccc(Cl)cc2)ccc1=O)c1ccccc1 (stereo unspecified),10.2,n,n,n,n,n,n
CC(NC(=O)C(c1ccccc1)c1ccccc1)c1ccccc1 (stereo unspecified),16.4,x,n,n,x,n,n
COc1cc(NS(=O)(=O)c2ccc(NC(=O)NC3CCCCC3)cc2)nc(OC)n1,10,n,n,n,n,n,n
O=C(O)C1Nc2c(cccc2C(F)(F)F)C2C=CCC12 (stereo unspecified),x,n,x,x,n,x,x
CC(=O)c1c(C)n(-c2cccc(Cl)c2)c2ccc(O)cc12,n,n,n,n,n,x,x
O=C(c1ccncc1)N1CCC(Oc2cccnc2)CC1,n,x,x,n,x,x,x
O=C(c1ccccc1)N1CCN(C(=O)c2ccc(OC(F)(F)F)cc2)CC1,n,n,n,12.4,n,n,n
COc1ccc(Cn2cc(COC(=O)Nc3ccc(F)cc3)nn2)cc1,n,x,x,n,x,x,x
Cc1cccc(N2CCN(C(=O)C3CCC(CNS(=O)(=O)c4cccs4)CC3)CC2)c1C (stereo unspecified),n,n,n,n,n,x,x
O=C(NCc1cccnc1)c1cc(C2CCCN(C(=O)c3cccs3)C2)on1 (stereo unspecified),16.2,x,x,n,x,n,n
O=C(C1CCC(CNS(=O)(=O)c2cccs2)CC1)N1CCCCC1 (stereo unspecified),n,n,n,16,n,n,n
COc1cc2c(c(OC)c1OC)-c1ccc(OC)c(=O)cc1C(NC(C)=O)CC2 (stereo unspecified),10.2,n,n,n,n,n,n
CCCCNC(=S)NNC(=O)c1csc(CC)c1,n,n,n,14,n,n,13
Cc1cc(C)cc(C(=O)OCCCN(C)C2CN(Cc3cn(Cc4ccccc4C(F)(F)F)nn3)S(=O)(=O)C2)c1 (stereo unspecified),n,x,x,n,x,x,x
C=CCNC(=O)CN(C(=O)Cc1cccc(OC(F)(F)F)c1)c1cccc(Br)c1,n,x,x,n,x,x,x
CC1(C)CC(N2CCCC2)=CC(=[N+]2CCCC2)C1,n,n,n,n,n,x,x
Cc1ccc(C2CC(c3ccc(Br)cc3)=NN2C(=O)CSC2=NN3CCCC(=O)N=C3S2)cc1 (stereo unspecified),n,n,n,n,n,x,x
O=C(CSc1n[nH]c(-c2ccccc2)n1)Nc1ccc(F)cc1F,n,n,n,n,n,x,x
CC1(C(=O)NS(=O)(=O)c2ccccc2Cl)CCN1C(=O)Cc1ccccc1Cl (stereo unspecified),12,x,x,n,x,n,n
CCOc1ccc(N(CC(=O)Nc2c(C)n(C)n(-c3ccccc3)c2=O)S(=O)(=O)c2cccc3cccnc23)cc1,n,x,x,n,x,x,x
O[C@H](COc1cccc(F)c1)CN1CCC(C(O)(c2ccccc2)c2ccccc2)CC1,n,x,x,n,x,x,x
CCOC(=O)[C@]12CCCC=C1N(CCc1ccc(OC)c(OC)c1)C(=O)[C@H](CC(=O)N1CCCC1)C2,11.7,x,x,n,x,n,n
COC(=O)[C@H]1C[C@@]2(O)CN(S(=O)(=O)c3ccc(C)cc3)C[C@@]2(OC(=O)NC2CCCC2)C[C@H]1C(=O)OC,9.7,x,x,n,x,n,n
CN1CCCN(C(=O)C2CCCN(C(=O)c3ccc4c(c3)NC(=O)CS4)C2)CC1 (stereo unspecified),n,x,x,n,x,x,x
C#CCN1C(C(=O)OC)CN(CCCCCC)CCS1(=O)=O (stereo unspecified),n,x,x,n,x,x,x
SMILES,PLCg1 inh,VIM-2 inhibitor,PvdQ acylase,PLC-beta3 inh,IMP-1 inh,PLCg1 ctr,PLCb3 confirm
Cc1nnc(N/N=C/c2ccc([N+](=O)[O-])cc2)n1N,19.7,n,n,n,n,n,n
C/C(=N\Nc1ccc(F)cc1F)c1ccccc1O,12,n,n,n,n,n,n
O=C(NC1=N[C@@]2(C=C3CCCCC3n3c(=O)n(-c4ccccc4)c(=O)n32)[C@H](Cc2ccccc2)N1Cc1ccccc1)c1ccccc1 (stereo partly specified),n,x,x,n,x,x,x
CCOC(=O)c1nncc(-c2ccccc2)n1,n,x,n,11.2,x,n,n
COc1ccc(C(=O)C(=O)N2CCN(C(=O)c3ccccc3C(F)(F)F)CC2)cc1OC,n,x,x,n,x,x,x
CCOC(=O)CC[C@@]1(C(=O)OCC)C[C@@H](CC(=O)NCc2ccc(OC)c(OC)c2)C(=O)N2CCCC=C21,n,x,x,n,x,x,x
OC[C@@H]1CC[C@@H]2O[C@H](CCc3ccc(-c4ccc(F)cc4)cc3)[C@@H](n3cc(C4CC4)nn3)C[C@@H]2O1,n,x,x,n,x,x,x
O=C(CCCCCNC(=O)N1CCn2c1nc1ccccc12)NCc1ccc(F)cc1,11,n,n,n,n,n,n
CCCn1c(C)cc(C(=O)CN2C(=O)c3ccccc3S2(=O)=O)c1C,n,x,x,n,x,x,x
Cc1ccccc1C(=O)N=c1sccn1C,n,n,n,n,n,x,x
Cc1n[nH]c(C)c1S(=O)(=O)NCCc1cccc(F)c1,n,x,x,n,x,x,x
COC(=O)C(C[N+](=O)[O-])C1=C(O)CC(C)(C)CC1=O (stereo unspecified),n,x,x,n,x,x,x
CC(C)NC(=O)C(=O)c1cn(C)c2ccccc12,n,n,n,n,n,x,x
CCOC(=O)c1csc(-c2ccc(OC)c(OC)c2)n1,n,n,n,n,n,x,x
Cn1c(=O)c(=O)n(C)c2cc(S(=O)(=O)N3CCN(Cc4ccc(F)cc4)CC3)ccc21,n,x,x,n,x,x,x
Cc1ccc(Nc2nc(=O)c3cccnc3s2)cc1,11.0,n,n,n,n,n,n
CCc1ccccc1CNC(=O)C1CCC(CNS(=O)(=O)c2cccc3cccnc23)CC1 (stereo unspecified),n,x,x,n,x,x,x
COC(=O)CCC(=O)N1C2=NC3=C(C(=O)N(Cc4ccc5c(c4)OCO5)C3=O)C3N(C)c4ccccc4[C@]23C[C@H]1CO (stereo partly specified),n,x,x,n,x,x,x
N#CC1CCN(c2nc(-c3ccc(Br)cc3)cs2)CC1,n,x,x,n,x,x,x
C[C@@H]1COC(=O)[C@@H](CC(=O)OC(C)(C)C)C/C=C\C[C@@H](CC(=O)N[C@@H](CO)Cc2ccccc2)C(=O)N1,n,x,n,n,x,x,x
Brc1ccc(-c2csc(N3CCNCC3)n2)cc1,n,x,x,n,x,x,x
CCCC(=O)NC1CCc2cc(OC)c(OC)c(OC)c2-c2ccc(OC)c(=O)cc21 (stereo unspecified),n,x,n,n,x,x,x
O=C(NC12CC3CC(CC(C3)C1)C2)c1ccc(S(=O)(=O)N2CCOCC2)cc1,n,n,n,12,n,n,n
CCC(=O)N1CCN(c2ccc(NC(=O)COc3ccccc3Cl)cc2)CC1,n,n,n,n,n,x,x
Cc1ccc(CC2CC(=O)N(c3nc4ccccc4n3C)C2=O)cc1 (stereo unspecified),12.2,n,n,n,13.5,n,n
O=C(Nc1nc(-c2ccncc2)cs1)c1ccc(S(=O)(=O)N2CCOCC2)cc1,13,n,n,n,n,n,n
O=C(NCCC1=CCCCC1)C(=O)NCC(c1ccco1)N1CCN(c2ccccc2)CC1 (stereo unspecified),12.8,n,n,n,n,n,n

# Bioassay records: PubChem BioAssay, several laboratories
